From ChEMBL document CHEMBL1122013, “Inhibitors of gastric acid secretion: 3,4-diamino-1,2,5-thiadiazole 1-oxides and 1,1-dioxides as urea equivalents in a series of histamine H2-receptor antagonists” (J Med Chem, 1982)
Several values for one entry are separate records, joined by “and”; a condition that tells them apart may be missing. Identical values can stand only once.

How the values were obtained:
[1] = Slope value of the compound
[2] = target: Histamine H2 receptor (Cavia porcellus) (UniProt P47747); assay: In vitro inhibition of Histamine H2 receptor by measuring its ability to block dimaprit-stimulated chronotropic response of guinea pig atrium strips; format: tissue-based; details: Cardiac atrium
[3] = system: Canis familiaris; assay: Inhibition of acid output in dogs (po); format: functional; details: Canis lupus familiaris
In short: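 Dogs with a gastric fistula, stimulated with histamine, were dosed orally with compound solubilized in aqueous vehicle containing 1 equiv of HCl. Gastric secretion was measured over the period of maximum effectiveness (0-30 min after histamine). ED50 and confidence limits came from analysis of variance across four dose levels with 3-5 dogs per dose.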

[4] = Ratio (po/iv) value of the compound; format: functional
[5] = system: Canis familiaris; assay: Inhibition of acid output in dogs (iv); format: functional; details: Canis lupus familiaris
In short: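 Dogs with gastric fistula under histamine stimulation. The compound is dissolved in aqueous vehicle with 1 equiv of HCl. It is given orally (po), or intravenously (iv) immediately before histamine. Acid secretion is measured over the period of maximum effect, 0-30 min after histamine. ED50 and confidence limits come from analysis of variance over four dose levels, with 3-5 dogs per dose.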

[6] = target: Histamine H2 receptor (Cavia porcellus, UniProt P47747); assay: In vitro inhibition of Histamine H2 receptor by measuring its ability to block the histamine-stimulated adenylate cyclase of guinea pig hippocampal homogenate; format: tissue-based, Hippocampus
[7] = target: Histamine H2 receptor (Cavia porcellus) (UniProt P47747); details: Cardiac atrium

Histamine H2 receptor (Cavia porcellus), sequence (P47747 whole entry): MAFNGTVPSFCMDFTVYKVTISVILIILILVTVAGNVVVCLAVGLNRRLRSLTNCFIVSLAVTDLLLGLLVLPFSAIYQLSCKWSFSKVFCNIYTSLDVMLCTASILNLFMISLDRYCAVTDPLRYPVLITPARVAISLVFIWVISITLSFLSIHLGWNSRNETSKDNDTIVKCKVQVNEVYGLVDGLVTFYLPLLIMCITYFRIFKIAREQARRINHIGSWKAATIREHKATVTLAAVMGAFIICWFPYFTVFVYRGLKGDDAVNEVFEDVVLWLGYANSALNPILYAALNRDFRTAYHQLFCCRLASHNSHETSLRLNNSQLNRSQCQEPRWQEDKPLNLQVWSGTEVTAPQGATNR
Histamine H2 receptor, sequence (P47747 whole entry): as above

| SMILES | Slope [1] | -Log KB [2] | ED50 [3] | Ratio [4] | ED50 [5] | Ki [6] | -Log KB [7] |
| --- | --- | --- | --- | --- | --- | --- | --- |
| Nc1n[s+]([O-])nc1NCCCOc1cccc(CN2CCCCC2)c1 (stereo not given) | 1.4 and 1.73 | – | – | – | – | – | – |
| CN(C)Cc1ccc(CSCCNc2n[s+]([O-])nc2N)o1 (stereo not given) | 1.1 and 0.55 | – | – | – | – | – | – |
| CNc1n[s+]([O-])nc1NCCSCc1ccc(CN(C)C)o1 (stereo not given) | 1.03 | 7.85 | 0.3 mg/kg | 6 | 0.05 mg/kg | – | – |
| N=C(N)Nc1nc(CSCCNc2n[s+]([O-])nc2N)cs1 (stereo not given) | 0.85 | 8.17 | – | – | – | – | – |
| CNC(=C[N+](=O)[O-])NCCSCc1ccc(CN(C)C)o1 [RANITIDINE] | 1.6 and 0.76 | – | 0.42 mg/kg | 14 | 0.04 mg/kg | 0.501 µM | 7.32 |
| CN(C)Cc1ccc(CSCCNC2=NS(=O)(=O)N=C2N)o1 | 1.3 and 0.53 | – | – | – | – | – | – |
| CN/C(=N\CCSCc1nc[nH]c1C)NC#N [CIMETIDINE] | 0.9 and 0.78 | – | – | – | 1.84 mg/kg | – | – |
| Cc1[nH]cnc1CSCCNc1n[s+]([O-])nc1N (stereo not given) | 0.85 | 5.98 | – | – | – | – | – |
